The list is not random: actives were taken first. Their share in the collection is about 2.8%.
EP2 antag – EP2 receptor (human) inhibition | P43116 | C6 glioma cells expressing human EP2, cAMP TR-FRET; cells stimulated with saturating PGE2 | inhibition, % at 25 µM | actives 0.52% (n = 260,000);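 active means percent inhibition above 40 after rounding to a whole number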;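 further: rat C6 glioma host cells with rolipram phosphodiesterase inhibitor present; the protocol text gives 20 µM as final concentration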
Target sequence (P43116 whole entry, looked up): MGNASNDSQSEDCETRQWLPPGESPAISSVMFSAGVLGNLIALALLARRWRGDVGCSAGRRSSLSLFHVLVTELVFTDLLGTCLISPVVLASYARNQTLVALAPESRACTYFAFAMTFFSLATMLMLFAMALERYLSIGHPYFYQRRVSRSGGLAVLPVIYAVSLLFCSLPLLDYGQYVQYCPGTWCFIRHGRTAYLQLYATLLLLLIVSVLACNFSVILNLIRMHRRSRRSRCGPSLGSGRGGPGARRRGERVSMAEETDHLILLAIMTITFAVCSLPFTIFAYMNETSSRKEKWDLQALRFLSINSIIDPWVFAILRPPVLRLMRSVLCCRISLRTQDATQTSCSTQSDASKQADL
NPY-Y1 antag – NPY-Y1 (human) receptor antagonism; HEK293-CNG Y1 cells, membrane potential fluorescence; NPY at EC95, then isoproterenol; inhibition, % at 3.6 µM; actives 1% (n = 200,000); AID 1040;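 active means inhibition above the campaign mean inhibition of all tested compounds plus 3 SD, cut at about 20% in these data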;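 further: 0% = DMSO wells given NPY plus isoproterenol and 100% = isoproterenol alone without NPY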
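material = HEK293 cells with Y1 receptor plus CNG channel | also added = NPY 25 nM then isoproterenol 1 µM plus Ro 20-1724 25 µM | schedule = dye 3 h, compound 60 min room temperature, stimulation 45 min | measured by = membrane potential fluorescence | benchmarks = high control isoproterenol alone, low control NPY with isoproterenol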
NPY-Y1 PAM-ag – potentiates or activates human NPY-Y1 receptor. P25929. NPY-Y1 expressing cells, potentiator/agonist activation. activation, % at 3.6 µM. actives 0.37% (n = 220,000). AID 1304; in the data active means activation above about 33%, passing the limit was not always enough;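 further: cells stimulated with NPY at EC10 then isoproterenol at EC100; 0% = low agonist plus stimulus and 100% = saturating agonist plus stimulus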
EP2 modulator – modulates human prostaglandin E2 receptor EP2 signaling | EP2-expressing cells, cAMP HTRF FRET, PGE2 co-stimulation | AID 940 | actives 0.83% (n = 260,000) | induction, % at 25 µM;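 active means compounds whose cAMP rise, as percent of the full-agonist control response, exceeds 60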;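 further: rat C6 glioma line stably carrying human EP2 under a CMV promoter; the protocol text gives 20 µM as final concentration; 100% = response of wells given 1 µM PGE2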
NPY-Y2 PAM-ag – potentiators or agonists of human neuropeptide Y receptor Y2 | P49146 | actives 0.45% (n = 220,000) | cells expressing NPY-Y2, potentiator/agonist read-out | AID 1359 | activation, % at 3.6 µM; in the data active means activation above about 27%;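 further: cells stimulated with NPY near EC25 plus isoproterenol at EC100; 0% = vehicle plus submaximal agonist and 100% = vehicle plus saturating agonist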
NPY Y2 blocker – NPY-Y2 (human) receptor antagonism; actives 0.99% (n = 140,000); inhibition, % at 2.7 µM; AID 793; NPY-Y2 expressing cells, antagonist mode; in the data active means inhibition above about 17%;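 further: 0% = vehicle with agonist challenge and 100% = reference antagonist with challenge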
* hit, by the source's call; nt = not tested or not shown; ! = not confirmed by another sample.

SMILES	EP2 antag	NPY-Y1 antag	NPY-Y1 PAM-ag	EP2 modulator	NPY-Y2 PAM-ag	NPY Y2 blocker
O=C(c1ccccc1)c1ccc(O)cc1O	5	-1	-5	-1	-36	nt
CCC(C)(C(=O)NC1CCCCC1)N(C(=O)Cc1cccs1)c1ccccc1 (stereo not drawn)	5	34*	-37	42	-8	17*
N#Cc1ccc(OC(=O)c2ccc(N=C(N)N)cc2)cc1	75*	nt	nt	-36	nt	nt
Cc1ccc(NC(=S)NNC(=S)Nc2cccc(C(F)(F)F)c2)cc1	8	nt	44	10	37	nt
O=C=Nc1ccc(Cc2ccc(N=C=O)cc2)cc1 (tested in a mixture with another compound)	45*	nt	nt	10	nt	nt
Cc1cc(C)c(C(=O)CSc2nnc(N)s2)c(C)c1	7	1	-5	9	-1	nt
Cn1cc(C(=O)CCl)c2ccccc21	11	1	6	-17	0	nt
c1ccc(-c2nnc(CN3CCN(C(c4ccccc4)c4ccccc4)CC3)o2)cc1	10	4	-10	61*	7	nt
COC(=O)CSc1nc(N)c2c3c(sc2n1)CCCC3	11	-5	27	14	8	2
O=C(Nc1cc2nn(-c3ccccc3)nc2cc1Cl)c1ccco1	9	3	-6	9	1	5
CC(C)n1cc(C(=O)N2CCCC(c3ncncc3-c3ccncc3)C2)cn1 (stereo not drawn)	nt	nt	nt	-22	nt	nt
COCC(=O)Nc1nc2ccccc2s1	29	1	108*	4	64*	0
CCN1/C(=C\c2ccc3cc(C)ccc3[n+]2CC)Sc2cc(C)c(C)cc21	61*	9	-32	-37	3	nt
CCn1c2c(c3cc(Br)ccc31)CCC/C2=N\O	19	2	9	50	2	-1
O=C(NCc1ccncc1)C(=O)N1CCCC1	4	nt	nt	-9	nt	nt
O=c1c2c(-c3cccs3)csc2ncn1-n1cccc1	8	1	18	-23	7	0
CCOc1cc(C)nc(N2CCC(C(=O)Nc3ccccc3OCC)CC2)n1	-6	-3	12	92*!	0	0
c1ccc(C2c3[nH]c4ccccc4c3CCN2Cc2cccn2-c2ccccn2)nc1 (stereo not drawn)	5	nt	-1	-2	-29	nt
CCOc1ccc(NC(=O)CSc2nnc(-c3cccnc3)n2Cc2ccccc2)cc1	7	nt	nt	1	nt	nt
CC(C)(CO)NC(=O)c1cc(S(=O)(=O)N2CCOCC2)ccc1Cl	15	nt	nt	3	nt	nt
Cc1cncn1CCc1nc2c3ccccc3nc(SCC(=O)Nc3cccc(Cl)c3)n2n1	8	49*	-107	-37	-26	33*
CCOC(=O)c1cc(-c2ccc(OC)cc2F)nc2c1c(C)nn2CCC#N	8	26*	14	43	0	20*
C[N+]12CCCCC1C(OC(=O)C1(c3ccccc3)CCCC1)CCC2 (stereo not drawn)	9	nt	nt	20	nt	nt
Cc1cccc(NS(=O)(=O)c2ccc(NC(=O)CN(c3cc([N+](=O)[O-])ccc3C)S(C)(=O)=O)cc2)c1	15	-13	50*	-32	42*	-5
COc1ccc(C(=O)N/N=C2\C(=O)c3c(C)cc(C)cc3CC2(C)C)cc1	53*	nt	nt	-12	nt	nt
SMILES	EP2 antag	NPY-Y1 antag	NPY-Y1 PAM-ag	EP2 modulator	NPY-Y2 PAM-ag	NPY Y2 blocker
CCOc1c(Cl)cc(C2C(C#N)=C(N)Oc3n[nH]c(C)c32)cc1Cl (stereo not drawn)	17	nt	nt	-94	nt	nt
Cn1cnc([N+](=O)[O-])c1Sc1nc(N)nc2c1ncn2Cc1ccccc1	53*	nt	nt	7	nt	nt
O=C(O)CSc1nc(-c2ccccc2)nc2ccc(F)cc12	12	nt	nt	89*	nt	nt
CC1CCCCN1C(=O)CSc1nnc(-c2ccc(NS(C)(=O)=O)cc2)n1C1CCCCC1 (stereo not drawn)	5	nt	nt	-10	nt	nt
COc1ccc(CCNCC(O)COc2cccc(Br)c2)cc1OC (stereo not drawn)	5	nt	105*	-21	82*	nt
Cc1nn2cc(C(=O)c3ccccc3O)cnc2c1-c1ccc(F)cc1	nt	nt	nt	46	nt	nt
Cc1ccc(Nc2nc(N)c([N+](=O)[O-])c(N3CCOCC3)n2)cc1	7	-4	-5	-13	2	3
COc1ccc(C2C(C#N)=C(N)Oc3n[nH]c(-c4cccs4)c32)c(OC)c1 (stereo not drawn)	5	nt	nt	-1	nt	nt
N=C(N)S[C@@H]1c2ccccc2-c2cc([N+](=O)[O-])ccc21	48*	nt	nt	-51	nt	nt
Cc1sc2nc(SCC(=O)C(C)(C)C)n(Cc3ccco3)c(=O)c2c1C	3	29*	-20	38	-8	18*
c1ccc2c[n+](CCCC[n+]3ccc4ccccc4c3)ccc2c1	43*	nt	nt	-5	nt	nt
CN(C)CCOc1ncnc2c1oc1ccccc12	3	-1	-6	0	-14	2
COC(=O)c1cccc(S(=O)(=O)N(Cc2cccs2)Cc2cc3cc(OC)ccc3[nH]c2=O)c1	46*	nt	nt	-88	nt	nt
COc1cccc(CN2CCN(C(=O)c3ccc4ncccc4c3)[C@@H](C)C2)c1	nt	nt	nt	-38	nt	nt
O=c1cc(NCCCO)c2ccccc2o1	9	10	110*	-2	72*	1
O=C(CSc1ncnc2scc(-c3ccccc3)c12)N1CCN(c2ccccc2F)CC1	7	33*	-29	13	-5	30*
CCC(=O)N(Cc1cccs1)Cc1cc2cc(C)c(C)cc2n2nnnc12	12	nt	nt	-69	nt	nt
CC1(C)C(N(O)C(=O)Nc2ccc(Cl)cc2)N(c2ccc(Cl)cc2)C(=O)N1CC(=O)NN (stereo not drawn)	-2	-8	41*	-1	43*	0
COc1ccc(C2(NC(=O)c3ccc(OC)c(Cn4cccn4)c3)CCCCC2)cc1	nt	nt	nt	-8	nt	nt
CCC(=O)Nc1cnc(NC(=O)C(C)C)cc1C	5	nt	nt	-11	nt	nt
Cc1cc(=O)[nH]c(N2CCN(C(=O)N3CCCCC3)CC2)n1	7	nt	nt	9	nt	nt
CCOC(=O)c1ccc(N2C(=O)C3CC=C(C)CC3C2=O)cc1 (stereo not drawn)	17	25*	-27	-14	-26	0
FC(F)(F)c1nc2nc(Cl)c(Cl)nc2n1CCCN1CCOCC1	46*	nt	nt	7	nt	nt
Nc1nc2c(nc(Br)n2C2OC3COP(=O)(O)O[C@@H]3C2O)c(=O)[nH]1 (stereo partly drawn)	10	nt	nt	11	nt	nt
Cc1ccc(CNC(=O)/C=C/c2ccccc2Cl)cc1	16	31*	-25	-33	-14	12

Screens (PubChem BioAssay)
